Where only a bound is given, the exact number is not on record here.

The first assay addresses GABA-A receptor; anion channel. Description: In vitro binding affinity at benzodiazepine receptor of rat cerebral cortical membranes by [3H]diazepam displacement. An outline of the steps: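 Rat cerebral cortex homogenised in 50 mM Tris-HCl pH 7.4, centrifuged at 20000g at 4 °C and washed three times. Membranes incubated with drug and 2 nM [3H]diazepam (final) for 120 min at 4 °C, then filtered and washed with ice-cold buffer. Nonspecific binding measured with 10 μM flunitrazepam (final). IC50 estimated from Hill plots.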
`c1ccc(CNc2cc3c(cn2)[nH]c2ccccc23)cc1` showed a half-inhibitory concentration (IC50) of over 1280 nM.
`CC(C)(C)C(=O)c1cc2c3ccccc3nc-2c[nH]1` came in with an IC50 of 358 nM.
On the same count and under the same terms, next, `CC(C)CCOc1cc2c3ccccc3nc-2c[nH]1`: 535 nM; `c1ccc(COc2cc3c4ccccc4nc-3c[nH]2)cc1`: over 1000 nM.
On the same count and under the same terms, the result for `CC(C)COc1cc2c(cn1)[nH]c1ccccc12` reads 93 nM; that for `CCC(C)Oc1cc2c3ccccc3nc-2c[nH]1` (configuration not stated), 471 nM.
For the molecule `Nc1cc2c(cn1)[nH]c1ccccc12`, the IC50 was over 25000 nM.
`CC(C)(C)COc1cc2c3ccccc3nc-2c[nH]1` came in with an IC50 of 104 nM.

The next assay is filed under the species Mus musculus. Description: Tested for convulsive activity in pentylenetetrazole injected mice. The format is functional.
Consider `CCOC(=O)c1cc2c(cn1)[nH]c1ccccc12`, for which the ED50 was found to be 3.2 mg/kg.
`COC(=O)c1cc2c(cn1)[nH]c1ccccc12` [BETA-CCM] had an ED50 of 10 mg/kg. Compared with the last molecule, the ED50 is about 3.1-fold higher.
Regarding `COc1cc2c(cn1)[nH]c1ccccc12`, the 50% effective dose (ED50) stood at 6 mg/kg.
Same read-out and setting: next, `CCOc1cc2c(cn1)[nH]c1ccccc12`: 7 mg/kg.

The values above are taken from ChEMBL document CHEMBL1125333, “Predictive binding of beta-carboline inverse agonists and antagonists via the CoMFA/GOLPE approach” (J Med Chem, 1992).
